Assays:
[1] = molecular target: Prothrombin (Homo sapiens, UniProt P00734); experiment: Inhibitory activity against human Thrombin
How it was run: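 Human thrombin at 1 nM final, in Tris 0.05 M, NaCl 0.15 M, 0.1% PEG-8000, pH 7.5, room temperature. Enzyme and compound preincubated 30 min; reaction started with Pefachrome TH (50 μM final). Absorbance at 405 nm followed for 5 min. IC50 is the level that halves control initial velocity; apparent Ki by Cheng-Prusoff, assuming competitive inhibition.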

[2] = molecular target: Coagulation factor X (Homo sapiens, UniProt P00742); experiment: Inhibitory activity against human Coagulation factor X
How it was run: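 Human factor Xa at 1 nM final, in 0.05 M Tris, 0.15 M NaCl, 0.1% PEG-8000, pH 7.5, room temperature. Compound preincubated with enzyme 30 min, then Spectrozyme FXa added (200 μM final). Run in triplicate. IC50 taken from initial velocities; Ki by Cheng-Prusoff, assuming competitive inhibition.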

[3] = molecular target: Cationic trypsin (Bos taurus); experiment: Inhibitory activity against bovine trypsin

Sequence of Coagulation factor X (P00742 41-179 limits assumed): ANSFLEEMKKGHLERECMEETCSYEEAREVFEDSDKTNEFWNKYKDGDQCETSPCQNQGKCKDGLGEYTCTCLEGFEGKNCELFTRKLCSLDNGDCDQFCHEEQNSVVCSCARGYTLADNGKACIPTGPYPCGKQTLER
Sequence of Coagulation factor X (P00742 235-488 limits assumed): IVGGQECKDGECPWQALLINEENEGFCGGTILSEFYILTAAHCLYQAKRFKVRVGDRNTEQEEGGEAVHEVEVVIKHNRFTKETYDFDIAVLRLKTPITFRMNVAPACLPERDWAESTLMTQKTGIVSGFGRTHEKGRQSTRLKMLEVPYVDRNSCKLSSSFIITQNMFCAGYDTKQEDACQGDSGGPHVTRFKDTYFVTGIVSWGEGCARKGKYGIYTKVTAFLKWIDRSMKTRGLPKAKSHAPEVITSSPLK

COC(=O)C(Cc1cccc(C(=N)N)c1)C(/C=C/c1ccccc1)NC(=O)c1ccc(-c2ccc(OC)cc2OC)cc1 (stereo unspecified)
IC50 [1]: 3500 nM | IC50 [2]: 90 nM | IC50 [3]: 2900 nM

COC(=O)C(Cc1cccc(C(=N)N)c1)C(/C=C/c1ccccc1)NC(=O)c1ccccc1C (stereo unspecified)
IC50 [2]: 1200 nM

COC(=O)C(Cc1cccc(C(=N)N)c1)C(/C=C/c1ccccc1)NC(=O)c1ccc2ccccc2c1 (stereo unspecified)
IC50 [2]: 160 nM

CC(=O)OCC(Cc1cccc(C(=N)N)c1)C(/C=C/c1ccccc1)NC(=O)c1ccc(-c2ccccc2)cc1 (stereo unspecified)
IC50 [1]: 3800 nM | IC50 [2]: 360 nM

COC(=O)C(Cc1cccc(C(=N)N)c1)C(/C=C/c1ccccc1)NC(=O)c1ccc(-c2ccccc2OC)cc1 (stereo unspecified)
IC50 [1]: 3300 nM | IC50 [2]: 50 nM | IC50 [3]: 1800 nM

COC(=O)C(Cc1cccc(C(=N)N)c1)C(/C=C/c1ccccc1)NC(=O)c1ccc(-c2ccccc2C)cc1 (stereo unspecified)
IC50 [1]: 9000 nM | IC50 [2]: 90 nM | IC50 [3]: 3100 nM

COC(=O)C(Cc1cccc(C(=N)N)c1)C(/C=C/c1ccccc1)NC(=O)C1CCC(C2CCCCC2)CC1 (stereo unspecified)
IC50 [2]: 1120 nM

COC(=O)C(Cc1cccc(C(=N)N)c1)C(/C=C/c1ccccc1)NS(=O)(=O)c1ccc(-c2ccccc2)cc1 (stereo unspecified)
IC50 [2]: 1970 nM

COC(=O)C(Cc1cccc(C(=N)N)c1)C(/C=C/c1ccccc1)NC(=O)c1ccc(-c2ccccc2)cc1 (stereo unspecified)
IC50 [1]: 18000 nM | IC50 [2]: 110 nM

COC(=O)[C@H](Cc1cccc(C(=N)N)c1)[C@@H](/C=C/c1ccccc1)NC(=O)c1ccccc1
IC50 [2]: 700 nM

COC(=O)C(Cc1cccc(C(=N)N)c1)C(/C=C/c1ccccc1)NC(=O)c1ccc(C2CCCCC2)cc1 (stereo unspecified)
IC50 [2]: 580 nM

CCc1ccccc1-c1ccc(C(=O)NC(/C=C/c2ccccc2)C(Cc2cccc(C(=N)N)c2)C(=O)OC)cc1 (stereo unspecified)
IC50 [1]: 5300 nM | IC50 [2]: 380 nM

COC(=O)C(Cc1cccc(C(=N)N)c1)C(/C=C/c1ccccc1)NC(=O)c1ccc(Cc2ccccc2)cc1 (stereo unspecified)
IC50 [2]: 460 nM

COC(=O)C(Cc1cccc(C(=N)N)c1)C(/C=C/c1ccccc1)NC(=O)c1ccc(-c2cccc(OC)c2)cc1 (stereo unspecified)
IC50 [1]: 2400 nM | IC50 [2]: 110 nM | IC50 [3]: 2200 nM

CCOc1cccc(-c2ccc(C(=O)NC(/C=C/c3ccccc3)C(Cc3cccc(C(=N)N)c3)C(=O)OC)cc2)c1 (stereo unspecified)
IC50 [1]: 4300 nM | IC50 [2]: 180 nM | IC50 [3]: 3600 nM

N=C(N)c1cccc(CC(C(=O)O)C(/C=C/c2ccccc2)NC(=O)c2ccc(-c3ccccc3)cc2)c1 (stereo unspecified)
IC50 [1]: 7700 nM | IC50 [2]: 2700 nM

COC(=O)C(Cc1cccc(C(=N)N)c1)C(/C=C/c1ccccc1)NC(=O)c1ccc(Oc2ccccc2)cc1 (stereo unspecified)
IC50 [2]: 1220 nM

CCOc1ccc(-c2ccc(C(=O)NC(/C=C/c3ccccc3)C(Cc3cccc(C(=N)N)c3)C(=O)OC)cc2)cc1 (stereo unspecified)
IC50 [1]: 2000 nM | IC50 [2]: 360 nM | IC50 [3]: 2800 nM

COC(=O)[C@@H](Cc1cccc(C(=N)N)c1)[C@@H](/C=C/c1ccccc1)NC(=O)c1ccccc1
IC50 [2]: 2000 nM

CN(C)C(=O)C(Cc1cccc(C(=N)N)c1)C(/C=C/c1ccccc1)NC(=O)c1ccc(-c2ccccc2)cc1 (stereo unspecified)
IC50 [2]: 4400 nM

COC(=O)C(Cc1cccc(C(=N)N)c1)C(/C=C/c1ccccc1)NC(=O)c1ccc(C)cc1 (stereo unspecified)
IC50 [2]: 600 nM

CCc1ccc(-c2ccc(C(=O)NC(/C=C/c3ccccc3)C(Cc3cccc(C(=N)N)c3)C(=O)OC)cc2)cc1 (stereo unspecified)
IC50 [2]: 890 nM

CCOc1ccccc1-c1ccc(C(=O)NC(/C=C/c2ccccc2)C(Cc2cccc(C(=N)N)c2)C(=O)OC)cc1 (stereo unspecified)
IC50 [1]: 3800 nM | IC50 [2]: 60 nM | IC50 [3]: 1800 nM

COC(=O)C(Cc1cccc(C(=N)N)c1)C(/C=C/c1ccccc1)NC(=O)c1ccc(-c2ccc(OC)c(OC)c2)cc1 (stereo unspecified)
IC50 [1]: 4700 nM | IC50 [2]: 30 nM

COC(=O)C(Cc1cccc(C(=N)N)c1)C(/C=C/c1ccccc1)NC(=O)c1ccc(-c2cccc(C)c2)cc1 (stereo unspecified)
IC50 [1]: 7200 nM | IC50 [2]: 120 nM

CCc1cccc(-c2ccc(C(=O)NC(/C=C/c3ccccc3)C(Cc3cccc(C(=N)N)c3)C(=O)OC)cc2)c1 (stereo unspecified)
IC50 [1]: 1700 nM | IC50 [2]: 390 nM | IC50 [3]: 2600 nM

COC(=O)C(Cc1cccc(C(=N)N)c1)C(/C=C/c1ccccc1)NC(=O)c1ccc(-c2ccc(OC)cc2)cc1 (stereo unspecified)
IC50 [1]: 2700 nM | IC50 [2]: 80 nM | IC50 [3]: 2900 nM

N=C(N)c1cccc(CCC(/C=C/c2ccccc2)NC(=O)c2ccc(-c3ccccc3)cc2)c1 (stereo unspecified)
IC50 [1]: 31000 nM | IC50 [2]: 950 nM

COC(=O)C(Cc1cccc(C(=N)N)c1)C(/C=C/c1ccccc1)NC(=O)c1cccc(C)c1 (stereo unspecified)
IC50 [2]: 1100 nM

COC(=O)C(Cc1cccc(C(=N)N)c1)C(/C=C/c1ccccc1)NC(=O)c1ccccc1 (stereo unspecified)
IC50 [2]: 700 nM

COC(=O)C(Cc1cccc(C(=N)N)c1)C(/C=C/c1ccccc1)NC(=O)c1cccc2ccccc12 (stereo unspecified)
IC50 [2]: 790 nM

COC(=O)C(Cc1cccc(C(=N)N)c1)C(/C=C/c1ccccc1)NC(=O)c1ccc(-c2ccc(C)cc2)cc1 (stereo unspecified)
IC50 [1]: 4800 nM | IC50 [2]: 240 nM | IC50 [3]: 2800 nM

COCC(Cc1cccc(C(=N)N)c1)C(/C=C/c1ccccc1)NC(=O)c1ccc(-c2ccccc2)cc1 (stereo unspecified)
IC50 [1]: 8700 nM | IC50 [2]: 540 nM | IC50 [3]: 10000 nM

N=C(N)c1cccc(CC(CO)C(/C=C/c2ccccc2)NC(=O)c2ccc(-c3ccccc3)cc2)c1 (stereo unspecified)
IC50 [2]: 650 nM

COC(=O)[C@H](Cc1cccc(C(=N)N)c1)[C@@H](CCc1ccccc1)NC(=O)c1ccc(-c2ccccc2)cc1
IC50 [2]: 60 nM

COC(=O)C(Cc1cccc(C(=N)N)c1)C(CCc1ccccc1)NC(=O)c1ccc(-c2ccccc2)cc1 (stereo in doubt; 8a)
IC50 [2]: 60 nM

COC(=O)C(Cc1cccc(C(=N)N)c1)C(CCc1ccccc1)NC(=O)c1ccc(-c2ccccc2)cc1 (stereo in doubt; 8b)
IC50 [2]: 310 nM
